Consider 3 molecules from ChEMBL document CHEMBL1909566, “Diverse metabolic profiles of a Streptomyces strain isolated from a hyper-arid environment” (2011).

What all share (assay type): functional
In one assay the test system is Listeria monocytogenes. The experiment in a line: Antibacterial activity against Listeria monocytogenes ATCC 19115 after 18 hrs by […]. To be noted: ATCC 19115, 18 h. The method in brief:
(§1)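 Compounds were first screened by agar diffusion, with filter-paper disks of ampicillin (10 μg), oxolinic acid (2 μg) or oxytetracycline (30 μg) as positive controls. For MICs, strains were grown in Müller-Hinton broth to early stationary phase and diluted to OD600 = 0.005. Compound dilutions were added in DMSO (final 10%). Growth was read at OD620 after 18 h at 37 C, in duplicate with two independent cultures.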
(In agar diffusion tests the substance spreads into inoculated agar from a disc or well.)

The next assay has as its system Escherichia coli. The experiment in a line: Antibacterial activity against Escherichia coli ATCC 25922 after 18 hrs by […]. As to conditions: ATCC 25922, 18 h. The method in brief:
as §1

The subject of another assay is Bacillus subtilis. The assay can be described thus: Antibacterial activity against Bacillus subtilis NCTC 2116 after 18 hrs by […]. To be noted: NCTC 2116, 18 h. The method in brief: as §1
The next assay has as its system Vibrio parahaemolyticus. The assay can be described thus: Antibacterial activity against Vibrio parahaemolyticus NCTC 10441 after 18 hrs by […]. As to conditions: NCTC 10441, 18 h. The method in brief: as §1
The test system of another assay is Staphylococcus aureus. The experiment in a line: Antibacterial activity against Staphylococcus aureus ATCC 25293 after 18 hrs by […]. To be noted: ATCC 25923, 18 h, in the assay text read “ATCC 25923” for “ATCC 25293”. The method in brief: as §1

The MIC is the least concentration at which growth counts as inhibited. The low end stands for inhibition by little substance, the high end for a need for much substance.

In brackets after ≈: the same amount, converted by molar mass. Where only a bound is given, the exact number is not on record here.

For the molecule `CC/C=C/[C@H]1C/C=C/C=C\[C@H](OC)[C@@H](O)[C@@H](O)[C@@H](C)/C=C/C[C@@H](C)/C=C/C=C(C)/C=C/C(=O)O1` [CHAXALACTIN C], the minimum inhibitory concentration (MIC) in the assay on Listeria monocytogenes was 6.3 µg/mL (≈ 13.4 µM); against Escherichia coli, over 20 µg/mL; against Bacillus subtilis, 6.3 µg/mL (≈ 13.4 µM); in the assay with Vibrio parahaemolyticus, 12.5 µg/mL (≈ 26.6 µM); with Staphylococcus aureus, 0.8 µg/mL (≈ 1.7 µM).
For the molecule `CC/C=C/[C@H]1C/C=C/C=C\[C@H](O)[C@@H](O)[C@@H](O)[C@@H](C)/C=C/C[C@@H](C)/C=C/C=C(C)/C=C/C(=O)O1` [CHAXALACTIN B], the minimal inhibitory concentration (MIC) is 5 µg/mL (≈ 10.9 µM) in the assay with Listeria monocytogenes; over 20 µg/mL in the assay with Escherichia coli; 5 µg/mL (≈ 10.9 µM) against Bacillus subtilis; 20 µg/mL (≈ 43.8 µM) in the assay with Vibrio parahaemolyticus; 0.2 µg/mL (≈ 0.438 µM) against Staphylococcus aureus.
As for `CC/C=C/[C@H]1C/C=C/C=C\[C@H](O)C[C@@H](O)[C@@H](C)/C=C/C[C@@H](C)/C=C/C=C(C)/C=C/C(=O)O1` [CHAXALACTIN A], the MIC in the assay on Listeria monocytogenes is 6.3 µg/mL (≈ 14.3 µM); in the assay with Escherichia coli, over 20 µg/mL; against Bacillus subtilis it was 3.1 µg/mL (≈ 7.04 µM); in the assay with Vibrio parahaemolyticus, 12.5 µg/mL (≈ 28.4 µM); in the assay on Staphylococcus aureus, 0.4 µg/mL (≈ 0.908 µM).
